# Source: ChEMBL document CHEMBL1156129, “Synthesis, structure-activity relationships, and characterization of novel nonsteroidal and selective androgen receptor modulators” (J Med Chem, 2009)
# Key:
# [1] = Plasma concentration in Sprague-Dawley rat at 10 mg/kg, po after 360 mins; assay type: ADME, organism-based; design: dose 10 mg/kg, route oral
# [2] = AUC (8 hrs) in Sprague-Dawley rat at 10 mg/kg, po; assay type: ADME, organism-based; design: time < 8 hr, dose 10 mg/kg, route oral; conditions: plasma
# Androgen receptor [3] = target: T1, Androgen receptor (Homo sapiens, UniProt P10275); experiment: Agonist activity at androgen receptor in human MDA-KB2 cells transfected with MMTV linked luciferase assessed as transcriptional activation by luciferase reporter gene assay
# T1 sequence (P10275 whole entry): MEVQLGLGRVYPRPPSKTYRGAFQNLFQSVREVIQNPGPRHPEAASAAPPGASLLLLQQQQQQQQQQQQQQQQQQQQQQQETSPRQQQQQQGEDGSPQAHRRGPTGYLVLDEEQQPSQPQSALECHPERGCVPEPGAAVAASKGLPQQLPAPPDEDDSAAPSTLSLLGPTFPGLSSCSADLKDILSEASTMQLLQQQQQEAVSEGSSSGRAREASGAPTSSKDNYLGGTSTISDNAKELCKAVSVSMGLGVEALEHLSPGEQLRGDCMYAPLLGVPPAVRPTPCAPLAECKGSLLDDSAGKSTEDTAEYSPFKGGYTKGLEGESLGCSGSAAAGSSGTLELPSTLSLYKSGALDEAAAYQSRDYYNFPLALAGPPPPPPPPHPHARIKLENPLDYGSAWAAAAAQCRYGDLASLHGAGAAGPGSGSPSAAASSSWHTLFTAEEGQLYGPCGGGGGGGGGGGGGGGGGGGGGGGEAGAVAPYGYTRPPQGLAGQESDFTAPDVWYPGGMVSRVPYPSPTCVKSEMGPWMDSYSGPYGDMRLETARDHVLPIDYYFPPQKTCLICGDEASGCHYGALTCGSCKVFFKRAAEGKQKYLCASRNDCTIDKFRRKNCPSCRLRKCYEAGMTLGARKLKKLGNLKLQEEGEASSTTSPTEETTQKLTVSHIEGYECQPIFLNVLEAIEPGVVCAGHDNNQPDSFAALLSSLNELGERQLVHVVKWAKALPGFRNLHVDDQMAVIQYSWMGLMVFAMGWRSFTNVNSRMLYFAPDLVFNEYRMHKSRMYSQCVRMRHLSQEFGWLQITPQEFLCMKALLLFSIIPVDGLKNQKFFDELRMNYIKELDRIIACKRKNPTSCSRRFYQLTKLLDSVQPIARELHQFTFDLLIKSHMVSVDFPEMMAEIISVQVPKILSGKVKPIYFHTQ
# [4] = Plasma concentration in Beagle dog at 1 mg/kg, iv after 0.08 hrs; assay type: ADME, organism-based, Canis lupus familiaris; design: dose 1 mg/kg, route intravenous
# [5] = Plasma concentration in Sprague-Dawley rat at 10 mg/kg, po after 240 mins; assay type: ADME, organism-based; design: dose 10 mg/kg, route oral
# [6] = Plasma concentration in Beagle dog at 1 mg/kg, iv after 24 hrs; assay type: ADME, organism-based, Canis lupus familiaris; design: dose 1 mg/kg, route intravenous
# [7] = Plasma concentration in Sprague-Dawley rat at 1 mg/kg, iv after 240 mins; assay type: ADME, organism-based; design: dose 1 mg/kg, route intravenous
# [8] = Agonist activity at androgen receptor LBD T877A mutant in mouse NIH3T3 cells transiently transfected with beta-galactosidase reporter gene assessed as cellular transformation by R-SAT assay relative to dihydrotestosterone; assay type: functional
# Summary of the method: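 AR expression vector transiently co-transfected (Polyfect) with β-galactosidase and coactivators SRC1, DRIP205 and GRIP1 into NIH-3T3 fibroblasts at 60-70% confluency. ONPG substrate added, absorbance read at 420 nm. EC50 from a hyperbolic fit. Mean ± SEM of three or more independent experiments.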
# [9] = Plasma concentration in Sprague-Dawley rat at 10 mg/kg, po after 480 mins; assay type: ADME, organism-based; design: dose 10 mg/kg, route oral
# [10] = Plasma concentration in Beagle dog at 1 mg/kg, iv after 8 hrs; assay type: ADME, organism-based, Canis lupus familiaris; design: dose 1 mg/kg, route intravenous
# [11] = Plasma concentration in Sprague-Dawley rat at 10 mg/kg, po after 120 mins; assay type: ADME, organism-based; design: dose 10 mg/kg, route oral
# [12] = Volume of distribution at steady state in Sprague-Dawley rat at 1 mg/kg, iv; assay type: ADME, organism-based; design: dose 1 mg/kg, route intravenous; conditions: in vivo, read-out: Vdss
# [13] = Oral bioavailability in rat; assay type: ADME, organism-based; conditions: in vivo
# Androgen receptor [14] = target: T2, Androgen receptor (Mus musculus, UniProt P19091); experiment: Agonist activity at androgen receptor in mouse NIH3T3 cells transiently transfected with beta-galactosidase reporter gene assessed as cellular transformation by R-SAT assay
# T2 sequence (P19091 whole entry): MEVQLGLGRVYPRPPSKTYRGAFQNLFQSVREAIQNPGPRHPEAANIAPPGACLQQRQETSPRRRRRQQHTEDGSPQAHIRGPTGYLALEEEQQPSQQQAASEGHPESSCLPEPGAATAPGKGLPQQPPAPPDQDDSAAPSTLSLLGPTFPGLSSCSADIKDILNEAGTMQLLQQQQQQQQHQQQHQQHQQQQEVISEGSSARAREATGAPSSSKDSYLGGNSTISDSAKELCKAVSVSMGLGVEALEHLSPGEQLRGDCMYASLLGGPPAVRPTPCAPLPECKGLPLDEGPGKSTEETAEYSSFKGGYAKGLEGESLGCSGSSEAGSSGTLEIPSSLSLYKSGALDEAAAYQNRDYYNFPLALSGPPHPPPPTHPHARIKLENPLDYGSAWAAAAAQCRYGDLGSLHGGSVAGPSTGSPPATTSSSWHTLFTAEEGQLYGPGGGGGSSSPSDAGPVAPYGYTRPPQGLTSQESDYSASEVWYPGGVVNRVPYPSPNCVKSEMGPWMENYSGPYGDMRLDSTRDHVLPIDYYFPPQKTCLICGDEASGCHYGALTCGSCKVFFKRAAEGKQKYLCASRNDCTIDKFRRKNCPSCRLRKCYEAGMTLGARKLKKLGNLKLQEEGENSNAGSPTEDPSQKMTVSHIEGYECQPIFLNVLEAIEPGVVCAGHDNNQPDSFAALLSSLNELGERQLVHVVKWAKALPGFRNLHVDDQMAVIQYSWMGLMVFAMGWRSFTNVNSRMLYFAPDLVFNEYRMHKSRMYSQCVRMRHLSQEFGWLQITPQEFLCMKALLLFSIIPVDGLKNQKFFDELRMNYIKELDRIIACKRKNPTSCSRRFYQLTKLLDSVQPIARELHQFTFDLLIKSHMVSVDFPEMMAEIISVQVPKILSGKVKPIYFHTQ
# [15] = Plasma concentration in Sprague-Dawley rat at 10 mg/kg, po after 10 mins; assay type: ADME, organism-based; design: dose 10 mg/kg, route oral
# [16] = AUC (8 hrs) in Sprague-Dawley rat at 1 mg/kg, iv; assay type: ADME, organism-based; design: time < 8 hr, dose 1 mg/kg, route intravenous; conditions: plasma
# [17] = Plasma concentration in Beagle dog at 10 mg/kg, po after 4 hrs; assay type: ADME, organism-based, Canis lupus familiaris; design: dose 10 mg/kg, route oral
# [18] = Cmax in Beagle dog at 1 mg/kg, iv; assay type: ADME, organism-based, Canis lupus familiaris; design: dose 1 mg/kg, route intravenous; conditions: in vivo
# [19] = Cmax in Sprague-Dawley rat at 1 mg/kg, iv; assay type: ADME, organism-based; design: dose 1 mg/kg, route intravenous; conditions: in vivo
# [20] = Plasma concentration in Beagle dog at 10 mg/kg, po after 8 hrs; assay type: ADME, organism-based, Canis lupus familiaris; design: dose 10 mg/kg, route oral
# [21] = Cmax in Sprague-Dawley rat at 10 mg/kg, po; assay type: ADME, organism-based; design: dose 10 mg/kg, route oral; conditions: in vivo
# [22] = Plasma concentration in Beagle dog at 10 mg/kg, po after 24 hrs; assay type: ADME, organism-based, Canis lupus familiaris; design: dose 10 mg/kg, route oral
# [23] = Metabolic stability in human hepatocyte assessed as half life; assay type: ADME, cell-based, Liver; conditions: hepatocytes
smiles,measurement,setting,value
Cc1c(N2[C@@H]3CC[C@H]2C[C@@](C)(O)C3)ccc(C#N)c1Cl,concentration at 6 h,[1],350 ng/mL
same,AUC at 8 h,[2],2370 ng·h/mL
same,EC50,Androgen receptor [3],0.251 nM
same,concentration at 0.08 h,[4],357 ng/mL
same,concentration at 4 h,[5],353 ng/mL
same,concentration at 24 h,[6],0.3 ng/mL
same,concentration at 4 h,[7],45.4 ng/mL
same,Efficacy,[8],37%
same,concentration at 8 h,[9],253 ng/mL
same,concentration at 8 h,[10],5.5 ng/mL
same,concentration at 2 h,[11],238 ng/mL
same,Vd,[12],3.91 L/kg
same,bioavailability,[13],38%
same,EC50,Androgen receptor [14],1 nM
same,concentration at 10 min,[15],148 ng/mL
same,AUC at 8 h,[16],631 ng·h/mL
same,concentration at 4 h,[17],159 ng/mL
same,Cmax,[18],357 ng/mL
same,Cmax,[19],882 ng/mL
same,concentration at 8 h,[20],60.6 ng/mL
same,Cmax,[21],421 ng/mL
same,concentration at 24 h,[22],3.2 ng/mL
same,half-life,[23],5 h
